Test results reported in ChEMBL document CHEMBL4020814, “Synthesis, Binding Mode, and Antihyperglycemic Activity of Potent and Selective (5-Imidazol-2-yl-4-phenylpyrimidin-2-yl)[2-(2-pyridylamino)ethyl]amine Inhibitors of Glycogen Synthase Kinase 3” (J Med Chem, 2017).

How the values were obtained:
Angiopoietin-1 receptor = Angiopoietin-1 receptor (Homo sapiens, UniProt Q02763)
[1] = molecular target: Casein kinase I isoform epsilon (Homo sapiens, UniProt P49674); test: Inhibition of human CK1epsilon using biotin peptide substrate after 1 hr by scintillation counting method
Chain of Casein kinase I isoform epsilon (P49674 whole entry, canonical isoform): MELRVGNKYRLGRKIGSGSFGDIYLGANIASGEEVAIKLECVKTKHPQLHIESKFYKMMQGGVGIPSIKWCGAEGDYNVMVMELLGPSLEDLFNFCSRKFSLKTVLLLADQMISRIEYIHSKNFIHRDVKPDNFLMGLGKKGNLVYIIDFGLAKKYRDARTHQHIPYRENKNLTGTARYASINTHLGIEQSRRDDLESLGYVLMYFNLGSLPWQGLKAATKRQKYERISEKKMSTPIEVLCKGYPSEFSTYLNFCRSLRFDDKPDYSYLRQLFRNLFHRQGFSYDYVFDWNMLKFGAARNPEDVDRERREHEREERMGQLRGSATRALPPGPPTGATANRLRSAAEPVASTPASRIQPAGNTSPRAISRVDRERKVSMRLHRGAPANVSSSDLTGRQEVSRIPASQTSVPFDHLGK

[2] = Stability in human liver microsomes assessed as half life; type: ADME, microsome
Rattus norvegicus [3] = test: Toxicity in diabetic ZDF rat assessed as increase in beta-catenin mRNA levels in brain administered at 130 mg/kg/day infused over 20 hrs; type: organism-based; details: in vivo
[4] = Oral bioavailability in diabetic ZDF fa/fa rat at 8 mg/kg administered 4.5 and 0.5 hrs prior to oral glucose challenge; type: ADME, organism-based; details: in vivo
[5] = Plasma concentration in diabetic db/db mouse at 30 mg/kg administered at 4.5 and 0.5 hrs prior to oral glucose challenge measured 20 mins post second dose; details: plasma
[6] = Half life in diabetic ZDF fa/fa rat at 8 mg/kg administered 4.5 and 0.5 hrs prior to oral glucose challenge; type: ADME, organism-based; details: in vivo
Mus musculus [7] = test: Effect on insulin level in diabetic ob/ob mouse administered at 30 mg/kg, po measured post glucose challenge; type: ADME, organism-based; details: in vivo
Method in brief: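 ob/ob mice aged 9–10 weeks, 6–8 per group, given an oral glucose tolerance test with oral dosing at −4.5 and −0.5 h (vehicle captisol). Plasma glucose and insulin were measured after the glucose challenge. Values are mean ± SEM.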

Mus musculus [8] = test: Effect on urine glucose levels in diabetic db/db mouse administered orally at 4.5 and 0.5 hrs prior to oral glucose challenge; type: ADME; details: in vivo
Rattus norvegicus [9] = test: Effect on plasma glucose levels in lean ZDF fa/fa rat administered at 30 mg/kg dosed at 4.5 and 0.5 hrs prior to oral glucose challenge by oral glucose tolerance test; type: ADME, organism-based; details: in vivo
Rattus norvegicus [10] = test: Reduction in plasma insulin level in diabetic ZDF fa/fa rat at 30 mg/kg, po administered as single dose measured after 60 mins; type: ADME, organism-based; details: in vivo, 1 h
Method in brief: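 Twelve-week-old male ZDF (fa/fa) rats with fasted basal glucose of 500–550 mg/dL, food removed 3–4 h before dosing. A single oral dose was given with vehicle 15% captisol. Plasma glucose and insulin were measured from serial tail-snip bleeds, n = 8/group, mean ± SEM.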

[11] = Half life in po dosed diabetic ZDF rat; type: ADME, organism-based; details: in vivo
[12] = Oral bioavailability in diabetic ZDF rat; type: ADME, organism-based; details: in vivo
[13] = Cmax in po dosed diabetic ZDF rat; type: ADME, organism-based; design: route oral; details: in vivo
[14] = AUC in po dosed diabetic ZDF rat; type: ADME, organism-based; details: in vivo
[15] = Clearance in iv dosed diabetic ZDF rat; type: ADME, organism-based; details: in vivo
Method in brief: (§1)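 ZDF (fa/fa) rats dosed intravenously; clearance and steady-state volume of distribution derived from plasma concentration–time data.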

[16] = Volume of distribution at steady state in iv dosed diabetic ZDF rat; type: ADME, organism-based; details: in vivo, read-out: Vdss
Method in brief: as §1

Rattus norvegicus [17] = test: Effect on plasma insulin level in diabetic ZDF fa/fa rat assessed as plasma insulin levels at 5 mg/kg, iv prime dose with continuous infusion at 64 ug/kg/min for 4 days (reference value: 3.9 +/- 0.6 ng/ml); type: ADME, organism-based; details: in vivo, 96 h
Rattus norvegicus [18] = test: Toxicity in diabetic ZDF rat assessed as increase in beta-catenin mRNA levels in liver administered at 130 mg/kg/day infused over 20 hrs; type: organism-based; details: in vivo
Rattus norvegicus [19] = test: Toxicity in diabetic ZDF rat assessed as increase in beta-catenin mRNA levels in lungs administered at 130 mg/kg/day infused over 20 hrs; type: organism-based; details: in vivo
Rattus norvegicus [20] = test: Toxicity in diabetic ZDF rat assessed as increase in beta-catenin mRNA levels in colon administered at 130 mg/kg/day infused over 20 hrs; type: organism-based; details: in vivo
Rattus norvegicus [21] = test: Toxicity in diabetic ZDF rat assessed as increase in beta-catenin mRNA levels in adipose tissue administered at 130 mg/kg/day infused over 20 hrs; type: organism-based; details: in vivo
Rattus norvegicus [22] = test: Toxicity in diabetic ZDF rat assessed as increase in cyclin D1 mRNA levels in brain administered at 130 mg/kg/day infused over 20 hrs; type: organism-based; details: in vivo
Rattus norvegicus [23] = test: Toxicity in diabetic ZDF rat assessed as increase in cyclin D1 mRNA levels in liver administered at 130 mg/kg/day infused over 20 hrs; type: organism-based; details: in vivo
Rattus norvegicus [24] = test: Toxicity in diabetic ZDF rat assessed as increase in cyclin D1 mRNA levels in lung administered at 130 mg/kg/day infused over 20 hrs; type: organism-based; details: in vivo
Rattus norvegicus [25] = test: Toxicity in diabetic ZDF rat assessed as increase in cyclin D1 mRNA levels in colon administered at 130 mg/kg/day infused over 20 hrs; type: organism-based; details: in vivo
Rattus norvegicus [26] = test: Toxicity in diabetic ZDF rat assessed as increase in cyclin D1 mRNA levels in adipose tissue administered at 130 mg/kg/day infused over 20 hrs; type: organism-based; details: in vivo
Mus musculus [27] = test: Effect on insulin level in diabetic db/db mouse at 30 mg/kg administered at 4.5 and 0.5 hrs prior to oral glucose challenge; type: ADME, organism-based; details: in vivo
Method in brief: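 db/db mice, 6–8 per group, fasted ~6 h (food removed 3 h before prebleed), dosed orally at −4.5 and −0.5 h relative to oral glucose (vehicle 10% captisol). Tail-snip blood glucose was read by glucometer or analyzer; plasma insulin was measured by ELISA.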

Mus musculus [28] = species on record: Mus musculus; test: Effect on insulin levels in streptozotocin-treated mouse fed with high fat diet; type: ADME; details: in vivo
Method in brief: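 Mice on a high-fat diet with intermittent streptozotocin were dosed orally at −4.5 and −0.5 h before oral glucose challenge. Post-challenge glucose AUC and insulin were measured.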

Rattus norvegicus [29] = test: Effect on plasma insulin level in obese ZDF fa/fa rat at 30 mg/kg dosed at 4.5 and 0.5 hrs prior to oral glucose challenge measured at -250 mins (reference value: 7.2 +/- 0.6 ng/ml); type: ADME, organism-based; details: in vivo
Rattus norvegicus [30] = test: Effect on plasma insulin level in obese ZDF fa/fa rat at 30 mg/kg dosed at 4.5 and 0.5 hrs prior to oral glucose challenge measured at -45 mins (reference value: 6.9 +/- 0.3 ng/ml); type: ADME, organism-based; details: in vivo
Rattus norvegicus [31] = test: Effect on plasma insulin level in obese ZDF fa/fa rat at 30 mg/kg dosed at 4.5 and 0.5 hrs prior to oral glucose challenge measured at 25 mins (reference value: 8.5 +/- 0.7 ng/ml); type: ADME, organism-based; details: in vivo
Rattus norvegicus [32] = test: Effect on plasma insulin level in obese ZDF fa/fa rat at 30 mg/kg dosed at 4.5 and 0.5 hrs prior to oral glucose challenge measured at 60 mins (reference value: 7.8 +/- 0.8 ng/ml); type: ADME, organism-based; details: in vivo
Rattus norvegicus [33] = test: Effect on plasma insulin level in lean ZDF fa/fa rat at 30 mg/kg dosed at 4.5 and 0.5 hrs prior to oral glucose challenge measured at -250 mins (reference value: 0.2 +/- 0.1 ng/ml); type: ADME, organism-based; details: in vivo
Rattus norvegicus [34] = test: Effect on plasma insulin level in lean ZDF fa/fa rat at 30 mg/kg dosed at 4.5 and 0.5 hrs prior to oral glucose challenge measured at -45 mins (reference value: 0.2 +/- 0.1 ng/ml); type: ADME, organism-based; details: in vivo
Rattus norvegicus [35] = test: Effect on plasma insulin level in lean ZDF fa/fa rat at 30 mg/kg dosed at 4.5 and 0.5 hrs prior to oral glucose challenge measured at 25 mins (reference value: 0.4 +/- 0.1 ng/ml); type: ADME, organism-based; details: in vivo
Rattus norvegicus [36] = test: Effect on plasma insulin level in lean ZDF fa/fa rat at 30 mg/kg dosed at 4.5 and 0.5 hrs prior to oral glucose challenge measured at 60 mins (reference value: 0.3 +/- 0.1 ng/ml); type: ADME, organism-based; details: in vivo, 1 h

Chain of Angiopoietin-1 receptor (Q02763 whole entry, canonical isoform): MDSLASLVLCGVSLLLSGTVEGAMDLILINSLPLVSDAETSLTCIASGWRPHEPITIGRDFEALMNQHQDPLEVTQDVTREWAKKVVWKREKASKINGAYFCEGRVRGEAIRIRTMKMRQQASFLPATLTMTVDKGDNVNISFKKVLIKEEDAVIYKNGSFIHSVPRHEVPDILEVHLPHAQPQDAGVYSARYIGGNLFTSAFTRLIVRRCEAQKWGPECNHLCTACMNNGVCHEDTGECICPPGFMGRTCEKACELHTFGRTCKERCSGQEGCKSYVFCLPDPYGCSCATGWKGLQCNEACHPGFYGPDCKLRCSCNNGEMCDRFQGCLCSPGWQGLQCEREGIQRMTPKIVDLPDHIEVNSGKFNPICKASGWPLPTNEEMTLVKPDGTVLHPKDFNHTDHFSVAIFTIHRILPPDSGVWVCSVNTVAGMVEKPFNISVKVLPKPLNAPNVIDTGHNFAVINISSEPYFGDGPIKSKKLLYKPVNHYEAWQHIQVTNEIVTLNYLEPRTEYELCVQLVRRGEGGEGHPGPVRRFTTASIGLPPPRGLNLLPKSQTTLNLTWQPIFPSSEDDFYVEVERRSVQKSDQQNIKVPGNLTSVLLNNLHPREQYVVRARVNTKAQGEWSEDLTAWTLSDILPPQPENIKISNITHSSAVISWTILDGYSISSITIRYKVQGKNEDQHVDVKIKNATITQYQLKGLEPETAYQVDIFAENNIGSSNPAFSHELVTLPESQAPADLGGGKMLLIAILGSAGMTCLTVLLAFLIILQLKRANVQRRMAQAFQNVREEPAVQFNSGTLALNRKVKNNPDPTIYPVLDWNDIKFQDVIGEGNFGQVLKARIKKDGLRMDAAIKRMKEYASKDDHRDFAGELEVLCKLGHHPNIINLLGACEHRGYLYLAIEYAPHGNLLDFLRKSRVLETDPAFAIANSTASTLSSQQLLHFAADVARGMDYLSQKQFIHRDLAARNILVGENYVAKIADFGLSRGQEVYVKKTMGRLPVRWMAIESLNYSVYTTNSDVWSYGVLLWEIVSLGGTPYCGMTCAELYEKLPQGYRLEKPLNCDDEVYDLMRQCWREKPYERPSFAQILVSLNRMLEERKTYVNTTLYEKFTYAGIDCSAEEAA

Cc1c[nH]c(-c2cnc(NCCNc3ccc(C#N)cn3)nc2-c2ccc(Cl)cc2Cl)n1 [LADUVIGLUSIB]
IC50 (Angiopoietin-1 receptor): > 5 µM
IC50 [1]: > 5 µM
half-life [2]: 1.82 h
Activity (Rattus norvegicus [3]): Non-Toxic
bioavailability [4]: 36%
concentration at 20 min [5]: 15000 ng/mL
half-life [6]: 1.53 h
Activity (Mus musculus [7]): Toxic
Activity (Mus musculus [8]): Non-Toxic
Activity (Rattus norvegicus [9]): Non-Toxic
Activity (Rattus norvegicus [10]): Toxic
half-life [11]: 1.53 to 1.63 h
bioavailability [12]: 36 to 43%
Cmax [13]: 400 ng/mL
AUC [14]: 1420 ng·h/mL
clearance [15]: 43 mL/min/kg
Vd [16]: 3.6 L/kg
Activity (Rattus norvegicus [17]): 3.1 ng/mL
Activity (Rattus norvegicus [18]): Non-Toxic
Activity (Rattus norvegicus [19]): Non-Toxic
Activity (Rattus norvegicus [20]): Non-Toxic
Activity (Rattus norvegicus [21]): Non-Toxic
Activity (Rattus norvegicus [22]): Non-Toxic
Activity (Rattus norvegicus [23]): Non-Toxic
Activity (Rattus norvegicus [24]): Non-Toxic
Activity (Rattus norvegicus [25]): Non-Toxic
Activity (Rattus norvegicus [26]): Non-Toxic
Activity (Mus musculus [27]): Non-Toxic
Activity (Mus musculus [28]): Toxic
Activity (Rattus norvegicus [29]): 6.3 ng/mL
Activity (Rattus norvegicus [30]): 5.3 ng/mL
Activity (Rattus norvegicus [31]): 4.8 ng/mL
Activity (Rattus norvegicus [32]): 5.2 ng/mL
Activity (Rattus norvegicus [33]): 0.3 ng/mL
Activity (Rattus norvegicus [34]): 0.3 ng/mL
Activity (Rattus norvegicus [35]): 0.6 ng/mL
Activity (Rattus norvegicus [36]): 0.4 ng/mL
